The values that follow come from the EternaBench riboswitch data.

For this series, the system named is MS2 coat protein. Put plainly: apparent Kd, MS2 coat protein; higher = weaker binding; RNA-MaP array; FMN 200 µM where present. Summed up:
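Designs were transcribed by stalled E. coli RNA polymerase on Illumina sequencing-chip clusters. They were titrated with SNAP-549-labelled MS2 coat protein from 0.7 or 1.5 nM, doubling to 3 µM, without and then with constant ligand. Buffer: 100 mM Tris-HCl pH 7.5, 80 mM KCl, 4 mM MgCl2, BSA, DTT, yeast tRNA, Tween-20. Green signal was normalised to red-channel RNA signal and control-cluster median Fmax. Apparent Kd is the median of filtered per-cluster binding-curve fits.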

[1] abbreviates: designed as: ON switch for flavin mononucleotide, no ligand.
Where [2] appears, read: ligand present: flavin mononucleotide, designed as: ON switch for flavin mononucleotide.
The mark [3] stands for this setting: designed as: OFF switch for flavin mononucleotide, no ligand.
The mark [4] stands for this setting: ligand present: flavin mononucleotide, designed as: OFF switch for flavin mononucleotide.

Turning to “GGGUACAUCGGAGGAUAUCAUGUAAAUACAUGAGGAUCACCCAUGUCGAUGGAGACAUCGGAGACUGAGAAGGCCGAUGUACCG”, the “apparent Kd” value by setting is: under setting [1], 41.8 nM; under setting [2], 7.18 nM.

For the sequence “GGUGCGAUGUAGAAGGCAGAUCUGAUUCAGAUCUGAGGAUAUACAUGAGGAUCACCCAUGUUACGCACCAGCACGAGAGUGCAA”, the “apparent Kd” value by setting is: under setting [3], 6.18 nM; under setting [4], 11.1 nM.

For “UGCUGACAAGGAUAUACUCGGGAUGCUAGUCGCGCAGUUGCACAUGAGGAUCACCCAUGUAGAAGGUGUCAGUA”, the “apparent Kd” value came out at 169 nM under setting [3] and 210 nM under setting [4].

For the sequence “UUGGGUUUGGGAGGAUAUGGGUAAAAUAAAGUACUAGAAGGCUUAAAUUAUUUUAUAGUUGUAUUACAUGAGGAUCACCCAUGU”, the “apparent Kd” value is, setting by setting: under setting [1], 13.6 nM; under setting [2], 10.4 nM.

For “GGAGCGAGCACAGGAUAUAAGCUAACGGUUAGUUUAGAAGGGUGGGAUCAGACAUGAGGAUCACCCAUGUGUGUUUUUGCUCCA”, the “apparent Kd” value by setting is: under setting [1], 128 nM; under setting [2], 314 nM.

Consider “AUUGAUGUUGAGGAUAUGCUUUUAUUUAUAAUAGCAGAAGGCGAUACAUGAGGAUCACCCAUGUUCAUGGUUUU”, for which the “apparent Kd” value was determined as 24.9 nM under setting [3] and 33.6 nM under setting [4].

As for “AGAUUCAUGGCCCGUUCGGGCCCACAUGAGGAUCACCCAUGUGAGGAUAUGAUGUACCUGAUUCAUCAGAAGGCGCAUGCGAAA”, the “apparent Kd” value is, setting by setting: under setting [3], 7.32 nM; under setting [4], 20.5 nM.

Take “AAAACAUACCGAGGAUAUUCAUUUAAUAAAUAAACAUGAGGAUCACCCAUGUGGCAAAAGCCUAGGGAGAAGGCGGAAUGCUAA”: the “apparent Kd” value runs as follows: under setting [1], 33.4 nM; under setting [2], 26.5 nM.

As to “ACAUGAUAUGUAGGAUAUCACAACUUGUGUUAUAAAAUUGUAUUUUAGGAUUGAGAAGGACAUUUACAUGAGGAUCACCCAUGU”, the “apparent Kd” value by setting is: under setting [3], 15.5 nM; under setting [4], 12.8 nM.

In the case of “GUCAGCUCGUGAGGAUAUACAACACUGCUUCGGCAAUGUAUUAAGAUCACAUGAGGAUCACCCAUGUAGAAGGCACGAGCUGAU”, the “apparent Kd” value is, setting by setting: under setting [3], 9.99 nM; under setting [4], 164 nM.

Regarding “UGAUAGGACAGAGGAUAUGCCGAUAGGCUCUACUAUCGAAGAAUCCUCACAUGAGGAUCACCCAUGUAGAAGGCUGUCCUAUCU”, the “apparent Kd” value under setting [3] came to 19.1 nM and the “apparent Kd” value under setting [4] is 48 nM.

As to “GUUGUUUCUGAGGAUAUUAUUUUUUUCGAUUGAUAAGAAGGCAGUACAUGAGGAUCACCCAUGUGGGUUGUCUG”, the “apparent Kd” value is, setting by setting: under setting [3], 37.2 nM; under setting [4], 150 nM.

“UGUCCAUAGCAGAAGGACAUGAGGAUCACCCAUGUAAUCAUACAAAUAUAUGUAGGAUAUGCUAUGGACUAAGAGCGAAAGCUC”: the “apparent Kd” value is 6.14 nM under setting [3] and 6.74 nM under setting [4].

Consider “UGCUACGUUUCGUAGCAGUGUCAUCGAGAAGGCCCUGACAUGAGGAUCACCCAUGUUGUUACAUGGGAGGAUAUCGAUGAUACA”, for which, under setting [2], the “apparent Kd” value was 5.16 nM.

On to “AAAUAAAGGACUAAGGAUAUAUCACAUGAAACAUGAGGAUCACCCAUGUAAUAAUACAAAGGGUGAUAGAAGGUAGUCCACAAACA”, for which the “apparent Kd” value worked out at 55.7 nM under setting [1] and 20.5 nM under setting [2].

“AGCACGAAAGUGCAACGAUGUACGAGAAGGACAUGAGGAUCACCCAUGUAAGCAGUAACUGCAAUGUAGGAUAUCGUACAUCGA”: the “apparent Kd” value was determined as 8.41 nM under setting [3] and 12 nM under setting [4].

Regarding “CCCGAGUUAGGAUAUCGGACCGGUCCGCGCGGACUGGCAAUUGAGAAGGAACAUGAGGAUCACCCAUGUGAGUA”, the “apparent Kd” value runs as follows: under setting [3], 25.5 nM; under setting [4], 52.3 nM.

As for “UUAUUUAGGUAGGAUAUCGAUACCAAUCCCUAUCGAGAAGGGUCUACAUGAGGAUCACCCAUGUUAGCAUGUUU”, the “apparent Kd” value by setting is: under setting [3], 20.1 nM; under setting [4], 21.1 nM.

On to “UGUGUGUGGCAGGAUAUGCAGGUAAUAAGACGGGUAGAAGGGUCUACAUGAGGAUCACCCAUGUGGCCGGUUGG”, for which the “apparent Kd” value reads like this: under setting [3], 16.1 nM; under setting [4], 18.2 nM.

In the case of “UUUAUGUCAGGAUAUGAUUAGAUCUACUUUUGUAGAUCUAAUCAGAAGGGACAUGAGGAUCACCCAUGUAGUUU”, the “apparent Kd” value by setting is: under setting [3], 126 nM; under setting [4], 236 nM.

Turning to “AGGGUAUGAACAUGAGGAUCACCCAUGUACCAGGAAACGAAUGAGGAUAUCGAUAGCAAAGCUAUCGAGAAGGCAUGGGACCCU”, the “apparent Kd” value was found to be 318 nM under setting [1] and 62.2 nM under setting [2].

Take “GGUUGUCAUCGUCGUCCUUUCGGUACAUGAGGAUCACCCAUGUAGGAUAUGCUGCAUUCGAUGUGGCAGAAGGGCGUGUGUGUU”: the “apparent Kd” value runs as follows: under setting [3], 16.7 nM; under setting [4], 18.4 nM.

As to “GCGUCUUAGUAGAAGGGACAUCGGCUGGUAAGCAUCAUCUCCUUCUCACAUGAGGAUCACCCAUGUCAGGAUAUACUAAGAUGC”, the “apparent Kd” value under setting [3] stood at 11.5 nM and the “apparent Kd” value under setting [4] came to 43.1 nM.

In the case of “AAGUGGUUUAUAUAUAUAGAUAUCAGAAGGCGUGACAUGAGGAUCACCCAUGUGUACUGUCAUGACGAGGAUAUGACUAAUUGU”, the “apparent Kd” value under setting [3] is 24 nM and the “apparent Kd” value under setting [4] was determined as 19.5 nM.

For the sequence “CGAUGGCAUGUAGGAUAUCGAGCUCAAAGAGCUCGAGAAGGACAUGAGGAUCACCCAUGUCCUCACAGACAGUGAGGGCUAUCG”, the “apparent Kd” value turned out to be 22.3 nM under setting [3] and 54.7 nM under setting [4].

Take “GCGAAUUAGUGAGGAUAUACAUAAUUUAUAACUGUAGAAGGCACAAACCUCAAGACAUGAGGAUCACCCAUGUGGUAUUACGCU”: the “apparent Kd” value is 112 nM under setting [3] and 281 nM under setting [4].

For the sequence “GUGCCUUGGAAGAAGGCCGUAUGCAAAGCAUACGGAGGAUAUUCAUACCGGAAACGGACAUGAGGAUCACCCAUGUGGCACAAA”, the “apparent Kd” value runs as follows: under setting [1], 13 nM; under setting [2], 6.24 nM.

“GGAUAGGACAGAGGAUAUACGUGCUAGAGAUACUACCAAAAUUUCCUCACAUGAGGAUCACCCAUGUAGAAGGCUGUCCUAUCG”: the “apparent Kd” value by setting is: under setting [3], 180 nM; under setting [4], 143 nM.

For the sequence “AGUUAUCAUGUAGGAUAUGCUUGAGGUAAGAAAGCAGAAGGACAUGAGGAUCACCCAUGUUAAUGAUACAGAUUUUAGUUUCUU”, the “apparent Kd” value is 32.9 nM under setting [3] and 201 nM under setting [4].

As to “UUAGAACAUGAGGAUCACCCAUGUGAGGAUAUGCAAUACUAAUAUUAAGAUAAUUAUAGCAGAAGGCACGUAGU”, the “apparent Kd” value runs as follows: under setting [3], 34.3 nM; under setting [4], 47.7 nM.

For the sequence “AGCAAAUCAGGAUAUGUACUGGACGACAUGAGGAUCACCCAUGUGAUUCAGUGCGCGAGAACAGAAGGGAUUCGCU”, the “apparent Kd” value turned out to be 17.4 nM under setting [3] and 42.8 nM under setting [4].

For “AGUAAACAUGAGGAUCACCCAUGUGGUGGCCCAUGAGGAUAUCCAUGCGCAAUACGCAUAGGAGAAGGCAUAGCCA”, the “apparent Kd” value came to 62 nM under setting [1] and 123 nM under setting [2].

As for “UAGAUUUAUGUAGGAUAUACAUUUUUUAUGUAUGUAGAAGGACAUGAGGAUCACCCAUGUAAAUAAAUAUUAAAUAUCAUAAUU”, the “apparent Kd” value runs as follows: under setting [3], 30.4 nM; under setting [4], 23.8 nM.

With “UACUUCCGAGGAUAUACAUGAGGAUCACCCAUGUGCUUCAGCAUCUAAUGAUGCAUGGGUAGAAGGCGGUAGUU”, the “apparent Kd” value under setting [3] turned out to be 58.5 nM and the “apparent Kd” value under setting [4] stood at 68.1 nM.

For the sequence “GCGUUGAUGUAGAAGGUACAUGAAUACUUUUAAUACCUCAAGUAACAUGAGGAUCACCCAUGUAGUAAGGAUAUACAUGAACGC”, the “apparent Kd” value was determined as 34.7 nM under setting [1] and 29.5 nM under setting [2].

On to “GGAACUUAGGGAGGAUAUAGGCGACAUGAGGAUCACCCAUGUACGGAGGGCUCUUCCCGUGUUCACUAGAAGGCCCAUGUUACC”, for which the “apparent Kd” value under setting [3] was 19.4 nM and the “apparent Kd” value under setting [4] amounted to 75 nM.

On to “UUGGACGUCGUAGGAUAUGUAGGAUAUUCCUACAUGAGGAUCACCCAUGUUGACAUGGAAGAAGGACAGCAGGACGAUGUCCAU”, for which the “apparent Kd” value under setting [1] is 690 nM and the “apparent Kd” value under setting [2] came to 12.9 nM.

Consider “AAUCCACAUGAGGAUCACCCAUGUCAGGAUAUCGUGUCGCGGGUUUCGGUCCGUGAUGCGAGAAGGGACGGCUG”, for which the “apparent Kd” value under setting [3] is 31.9 nM and the “apparent Kd” value under setting [4] is 53.1 nM.

For the sequence “GGGUACAUCGGAGGAUAUCAUGUAAAUACAUGAGGAUCACCCAUGUCGAUGGAGACAACGGAGAUUGAGAAGGCCGAUGUACCG”, the “apparent Kd” value by setting is: under setting [1], 952 nM; under setting [2], 108 nM.

Take “UGUUAGUAGACAGGAUAUUGAAUGUUAAGUAUUAACAUGAGGAUCACCCAUGUAUUAGAUUGGUACAAGAAGGGUCAAGUUUGU”: the “apparent Kd” value under setting [1] stood at 380 nM and the “apparent Kd” value under setting [2] is 653 nM.

Consider “UUCGUGCAGCGUUGCUGUACGCGUACAUGAGGAUCACCCAUGUAGGAUAUGGUACGCUUUGCGUGCUAGAAGGAUAUGGAGAGG”, for which the “apparent Kd” value reads like this: under setting [3], 15.2 nM; under setting [4], 18.9 nM.

Consider “UAAUAAUAAUAAUACCAGUUUACAUGAGGAUCACCCAUGUAUAAGGAUAUGCAGUGGAAUACACUGCAGAAGGUAUACAUCUGG”, for which the “apparent Kd” value reads like this: under setting [3], 18.8 nM; under setting [4], 35.9 nM.

As for “GAUGCGAAUGUGAGGAUAUCGGAGUAUUUAAACUCUGAGAAGGCACAUGAGGAUCACCCAUGUCCGUGCGUCUA”, the “apparent Kd” value is 506 nM under setting [3] and 130 nM under setting [4].

Take “UUAAUUCUGAUUCUUGAAAUACAUGAGGAUCACCCAUGUUCACAGGAUAUUGAUUAUGUUAGUAACAAGAAGGGUGUAACAUAU”: the “apparent Kd” value is, setting by setting: under setting [3], 30.6 nM; under setting [4], 85.6 nM.

With “ACUUUCAUUGUGAGGAUAUGCCCAAAUAAAAGCGGGCAGAAGGCACAUGAGGAUCACCCAUGUCCUGCGGUUAU”, the “apparent Kd” value by setting is: under setting [3], 34.6 nM; under setting [4], 394 nM.

With “AGGUAGCAAGGAUAUACAUGAGGAUCACCCAUGUAAAUGCACGUUUAGGCCCUGCUAUGUAGAAGGUGCACCCG”, the “apparent Kd” value came to 17.3 nM under setting [3] and 16.8 nM under setting [4].

Turning to “AGGAAGUGAGGAUAUGCAGUAGCUAGUGGACGCUAGCACAUGUAGAAGGCACAUGAGGAUCACCCAUGUUUAAA”, the “apparent Kd” value came out at 30.5 nM under setting [3] and 28.3 nM under setting [4].

On to “AUUUUUUAUGUAGGAUAUGCUUGUGGUAAGAUAGCAGAAGGACAUGAGGAUCACCCAUGUUAAUGAUAGAGAUUUUAUGUUGGU”, for which the “apparent Kd” value runs as follows: under setting [3], 38.8 nM; under setting [4], 58.8 nM.

As a reminder, the apparent Kd is a dissociation constant that holds for the conditions of the assay.
